Results on 32 compounds are retold here after ChEMBL document CHEMBL4118112, “Synthesis and Evaluation of the First Fluorescent Antagonists of the Human P2Y2 Receptor Based on AR-C118925” (J Med Chem, 2018).

The structures appear in SMILES notation. Active and inactive are the calls of the source. The rule behind the calls is not given here.

For data set [1], the target named is T1, P2Y purinoceptor 2 (Homo sapiens, UniProt P41231). The data set is described as follows: Binding affinity to recombinant human N-terminal NLuc-tagged P2Y2R expressed in human 1321N1 cells incubated for 1 hr in presence of AR-C118925 by furimazine-based NanoBRET assay. Format: cell-based. In a few lines: (§1)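 N-terminally NanoLuc-tagged hP2Y2R was stably expressed in 1321N1 cells. Cells were treated with increasing concentrations of fluorescent conjugate, or a fixed 10 µM for screening, with or without 10 µM AR-C118925 to define nonspecific binding. Furimazine substrate was then added and the BRET signal read. pKd came from saturation binding curves; mean ± SEM of separate experiments.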
T1 sequence (P41231 whole entry): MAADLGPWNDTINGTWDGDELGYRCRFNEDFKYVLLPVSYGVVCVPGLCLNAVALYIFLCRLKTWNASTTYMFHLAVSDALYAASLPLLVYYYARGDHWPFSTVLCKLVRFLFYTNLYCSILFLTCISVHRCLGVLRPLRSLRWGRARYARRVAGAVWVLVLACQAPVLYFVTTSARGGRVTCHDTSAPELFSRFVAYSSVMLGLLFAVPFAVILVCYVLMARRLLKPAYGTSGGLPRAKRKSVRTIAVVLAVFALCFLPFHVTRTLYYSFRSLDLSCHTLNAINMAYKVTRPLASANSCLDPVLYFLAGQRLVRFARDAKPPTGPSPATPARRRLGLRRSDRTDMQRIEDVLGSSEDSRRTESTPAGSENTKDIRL

Data set [2] addresses T1, P2Y purinoceptor 2. Nature of the data set: Antagonist activity at human P2Y2R expressed in human 1321N1 cells assessed as inhibition of UTPgammaS-activated calcium-mobilization at 10 uM preincubated for 45 mins measured every 1.52 secs for 200 secs after the addition of UTPgammaS at 15 secs by fluo-4AM-based fluorescence assay relative to UTPgammaS. Format: functional, cell-based. A digest of the protocol:
(§2)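 hP2Y2R in 1321N1 astrocytoma cells. Calcium mobilization was driven by UTPγS. Single-concentration lines: compound at 10 µM, inhibition scored against the 0.1 µM UTPγS response (n=3). For the pKb line, the UTPγS concentration-response curve was run with a single antagonist concentration added, and pKb was calculated from the curve shift with the Gaddum equation.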

In data set [3] the target is T1, P2Y purinoceptor 2. The data set is described as follows: Binding affinity to recombinant human N-terminal NLuc-tagged P2Y2R expressed in human 1321N1 cells at 10 uM incubated for 1 hr in presence of AR-C118925 by furimazine-based NanoBRET assay. The data set is classed as cell-based. In a few lines: as §1
Data set [4] addresses T1, P2Y purinoceptor 2. Nature of the data set: Antagonist activity at human P2Y2R expressed in human 1321N1 cells assessed as inhibition of UTPgammaS-activated calcium-mobilization preincubated for 45 mins measured every 1.52 secs for 200 secs after the addition of UTPgammaS at 15 secs by fluo-4AM-based fluorescence assay. The data set is classed as functional, cell-based. In a few lines: as §2

Data set [5] concerns the target T1, P2Y purinoceptor 2. Nature of the data set: Displacement of (E)-2-((5-(7-Chloro-2-((3-((2-(6-(3-(5,5-difluoro-7,9-dimethyl-5H-5-lambda4,6-lambda4-dipyrrolo[1,2-c:2,1-f ][1,3,2]diazaborinin-3-yl)-propanamido)hexanamido)ethyl)amino)-3-oxopropyl)amino)-4Hbenzo[5,6]cyclohepta[1,2-d]thiazol-4-yl)-2-oxo-4-thioxo-3,4-dihydropyrimidin-1(2H)-yl)methyl)-N-(1H-tetrazol-5-yl)thiazole-4-carboxamide from human N-terminal NLuc-tagged P2Y2R expressed in human 1321N1 cells incubated for 1 hr by furimazine-based NanoBRET assay. The data set is classed as cell-based. A digest of the protocol: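 Competition binding in 1321N1 cells expressing N-terminal NanoLuc-hP2Y2R. The fluorescent tracer was used at 1 µM (or the bodipy A tracer at 100 nM) against increasing concentrations of unlabeled ligand. After furimazine addition the BRET signal was read and pKi estimated; mean ± SEM of separate experiments.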

Data set [6] deals with T1, P2Y purinoceptor 2. The data set is described as follows: Binding affinity to human P2Y2R expressed in human 1321N1 cells assessed as localized membrane fluorescence at 100 nM after 30 mins in presence of AR-C118925 by confocal microscopy. Format: cell-based. A digest of the protocol:
(§3)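 1321N1 astrocytoma cells expressing untagged hP2Y2R were given 100 nM fluorescent ligand and incubated 30 min at 37°C, with or without 10 µM AR-C118925 (1). Single equatorial confocal images were then taken with the fluorescent ligand and/or antagonist still present. Membrane and intracellular fluorescence were examined; images are representative of 4 experiments.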

In data set [7] the target is T1, P2Y purinoceptor 2. Nature of the data set: Binding affinity to human P2Y2R expressed in human 1321N1 cells assessed as localized membrane fluorescence at 100 nM after 30 mins by confocal microscopy. Format: cell-based. In a few lines: as §3
Data set [8] deals with T1, P2Y purinoceptor 2. Nature of the data set: Antagonist activity at human P2Y2R expressed in human 1321N1 cells assessed as inhibition of UTPgammaS-activated calcium-mobilization at 10 uM preincubated for 45 mins measured every 1.52 secs for 200 secs after the addition of UTPgammaS at 15 secs by fluo-4AM-based fluorescence assay. The data set is classed as functional, cell-based. In a few lines:
as §2

Data set [9] can be described thus: Drug uptake in human 1321N1 cells assessed as intracellular fluorescence at 100 nM after 30 mins by confocal microscopy. The data set is classed as ADME, cell-based. As to conditions: 0.5 h, 0.1 µM. A digest of the protocol:
as §3

The Kd is the concentration at which binding is half-saturated. Turning to `Cc1ccc2c(c1)C=Cc1cc(C)ccc1C2c1cn(Cc2cc(C(=O)NCCNC(=O)COc3ccc(/C=C/C4=[N+]5C(=Cc6ccc(-c7cccs7)n6[B-]5(F)F)C=C4)cc3)cc(C(=O)Nc3nnn[nH]3)c2)c(=O)[nH]c1=S`, in data set [1], the equilibrium dissociation constant (Kd) was 2750 nM. Broadly, the inhibition is the share of the control response that was lost under treatment. Regarding `Cc1ccc2c(c1)C=Cc1cc(C)ccc1C2c1cn(C)c(=O)[nH]c1=S`, in data set [2], the inhibition was under 50%. On to `Cc1cc(C)n2c1C=C1C=CC(CCC(=O)NCCCCCC(=O)NCCOCCOCCNC(=O)CCNc3nc4c(s3)C=Cc3cc(Cl)ccc3C4c3cn(C)c(=O)[nH]c3=S)=[N+]1[B-]2(F)F` (configuration not stated), for which the Kd in data set [1] is 4170 nM. Moreover, the outcome in data set [3] was Active. On to `O=C(CCNc1nc2c(s1)C=Cc1cc(Cl)ccc1C2c1cn(Cc2nc(C(=O)Nc3nnn[nH]3)cs2)c(=O)[nH]c1=S)NCCNC(=O)COc1ccc(/C=C/C2=[N+]3C(=Cc4ccc(-c5cccs5)n4[B-]3(F)F)C=C2)cc1` (configuration not stated), for which the Kd in [1] is 891 nM. For `Cn1cc(C2c3ccc(Cl)cc3C=Cc3sc(NCCc4ccccc4)nc32)c(=S)[nH]c1=O` (configuration not stated), the inhibition in data set [2] was under 50%. On the same count and under the same terms, to `Cn1cc(C2c3ccc(Cl)cc3C=Cc3sc(NCCOc4ccccc4)nc32)c(=S)[nH]c1=O` (configuration not stated) belongs under 50%. By pKb is commonly meant −log10 of the Kb, conventionally taken in molar units. Regarding `COCCNc1nc2c(s1)C=Cc1cc(Cl)ccc1C2c1cn(C)c(=O)[nH]c1=S` (stereo in doubt; 21), the pKb in data set [4] is 5.82. `Cc1cc(C)n2c1C=C1C=CC(CCC(=O)NCCNC(=O)CCNc3nc4c(s3)C=Cc3cc(Cl)ccc3C4c3cn(Cc4nc(C(=O)Nc5nnn[nH]5)cs4)c(=O)[nH]c3=S)=[N+]1[B-]2(F)F` (configuration not stated): the Kd in [1] was 89.1 nM.

With `Cc1nc2c(s1)C=Cc1cc(Cl)ccc1C2c1cn(Cc2nc(C(=O)Nc3nnn[nH]3)cs2)c(=O)[nH]c1=S` (configuration not stated), the negative-log Kb (pKb) in data set [4] is 6.48. The term Ki denotes a measure of affinity in units of concentration, obtained from inhibition or displacement. Higher therefore signals a looser hold on the target. In the case of `Cc1cc(C)n2c1C=C1C=CC(CCC(=O)NCCCCCC(=O)NCCNC(=O)CCNc3nc4c(s3)C=Cc3cc(Cl)ccc3C4c3cn(C)c(=O)[nH]c3=S)=[N+]1[B-]2(F)F` (configuration not stated), the equilibrium dissociation constant (Kd) in [1] was 2140 nM. Besides, in [4], the negative-log Kb (pKb) came to 6.3. In data set [5], the Ki was 398 nM and the inhibition entry is “Dose-dependent effect”. For the same compound, in data set [3], the result was Active. Turning to `O=c1ccn([C@@H]2O[C@H](COP(=O)(O)OP(=O)(O)OP(=O)(O)S)[C@@H](O)[C@H]2O)c(=O)[nH]1` (some centres not stated), in data set [5], the Ki was 3470 nM and the inhibition result is “Dose-dependent effect”. In the case of `Cc1nc2c(s1)C=Cc1cc(Cl)ccc1C2c1cn(C)c(=O)[nH]c1=S` (configuration not stated), in [4], the pKb came to 5.99. In addition, in [5], the affinity corresponds to a Ki of 1550 nM and the inhibition result is “Dose-dependent effect”.

As for `Cn1cc(C2c3ccc(Cl)cc3C=Cc3sc(Nc4ccccc4)nc32)c(=S)[nH]c1=O` (configuration not stated), the inhibition in data set [2] was under 50%. In the case of `CC(C)OCCNc1nc2c(s1)C=Cc1cc(Cl)ccc1C2c1cn(C)c(=O)[nH]c1=S` (configuration not stated), in data set [4], the negative logarithm of the Kb (pKb) stood at 6.49.

On to `Cc1cc(C)n2c1C=C1C=CC(CCC(=O)NCCNC(=O)CCNc3nc4c(s3)C=Cc3cc(Cl)ccc3C4c3cn(C)c(=O)[nH]c3=S)=[N+]1[B-]2(F)F` (configuration not stated), for which, in data set [1], the dissociation constant (Kd) was 12300 nM. Moreover, the outcome in data set [3] was Active. On to `Cc1ccc2c(c1)C=Cc1cc(C)ccc1C2c1cn(Cc2nc(C(=O)Nc3nnn[nH]3)cs2)c(=O)[nH]c1=S`, for which the negative logarithm of the Kb (pKb) in data set [4] is 7.11. In [5], the affinity, expressed as Ki, was 129 nM and the inhibition entry is “Dose-dependent effect”. As to `COCCNc1nc2c(s1)C=Cc1cc(Cl)ccc1C2c1cn(C)c(=O)[nH]c1=S` (stereo in doubt; 20), in data set [4], the pKb was determined as 6.63. Turning to `Cc1ccc2c(c1)C=Cc1cc(C)ccc1C2c1cn(Cc2ccc(C(=O)Nc3nnn[nH]3)o2)c(=O)[nH]c1=S`, the inhibition entry in data set [5] is “Dose-dependent effect”. As for `Cn1cc(C2c3ccc(Cl)cc3C=Cc3sc(N)nc32)c(=S)[nH]c1=O` (configuration not stated), the pKb in [4] was 6.56. Same read-out and setting: to `COCCNc1nc2c(s1)C=Cc1cc(Cl)ccc1C2c1cn(C)c(=O)[nH]c1=S` (racemic) belongs 6.6. In the case of `O=c1[nH]c(=S)c(C2c3ccccc3CCc3ccccc32)cn1[C@@H]1O[C@H](COP(=O)(O)OP(=O)(O)C(Cl)(Cl)P(=O)(O)O)[C@@H](O)[C@H]1O`, in data set [4], the negative logarithm of the Kb (pKb) was 6.59. In data set [5], the affinity corresponds to a Ki of 83.2 nM and the inhibition entry is “Dose-dependent effect”.

On to `Cn1cc(C2c3ccc(Cl)cc3C=Cc3sc(-c4ccccc4)nc32)c(=S)[nH]c1=O` (configuration not stated), for which the inhibition in data set [2] is under 50%. Turning to `Cn1cc(C2c3ccc(Cl)cc3C=Cc3sc(N4CCOCC4)nc32)c(=S)[nH]c1=O` (configuration not stated), the inhibition in data set [2] is under 50%. Take `CN1CCN(c2nc3c(s2)C=Cc2cc(Cl)ccc2C3c2cn(C)c(=O)[nH]c2=S)CC1` (configuration not stated): the inhibition in data set [2] was under 50%. For the compound `Cc1ccc2c(c1)C=Cc1cc(C)ccc1C2c1cn(Cc2cc(C(=O)NCCOCCOCCNC(=O)COc3ccc(/C=C/C4=[N+]5C(=Cc6ccc(-c7cccs7)n6[B-]5(F)F)C=C4)cc3)cc(C(=O)Nc3nnn[nH]3)c2)c(=O)[nH]c1=S`, in data set [1], the equilibrium dissociation constant (Kd) was 759 nM. As to `CCOCCNc1nc2c(s1)C=Cc1cc(Cl)ccc1[C@H]2c1cn(C)c(=O)[nH]c1=S`, the pKb in [4] was 6.74 to 6.78. The inhibition result in data set [5] was “Dose-dependent effect”.

In the case of `O=C(CCCCCNC(=O)COc1ccc(/C=C/C2=[N+]3C(=Cc4ccc(-c5cccs5)n4[B-]3(F)F)C=C2)cc1)NCCNC(=O)CCNc1nc2c(s1)C=Cc1cc(Cl)ccc1C2c1cn(Cc2nc(C(=O)Nc3nnn[nH]3)cs2)c(=O)[nH]c1=S` (configuration not stated), the Kd in data set [1] was 129 nM. The outcome in [6] was inactive. In data set [7], the outcome was Active. Further, the pKb in [8] was 5.69. In addition, in data set [9], the Drug uptake result is “Not Active”. As for `Cc1ccc2c(c1)C=Cc1cc(C)ccc1C2c1cn(Cc2nc(C(=O)O)cs2)c(=O)[nH]c1=S`, in data set [4], the pKb worked out at 6.43. Regarding `CCOCCNc1nc2c(s1)C=Cc1cc(Cl)ccc1C2c1cn(C)c(=O)[nH]c1=S` (racemic), the negative-log Kb (pKb) in [4] is 6.73. As for `CCOCCNc1nc2c(s1)C=Cc1cc(Cl)ccc1[C@@H]2c1cn(C)c(=O)[nH]c1=S`, the pKb in data set [4] was under 5. For the same compound, the inhibition is under 50% in [2] and “Dose-dependent effect” in [5].

As to `Cn1cc(C2c3ccc(Cl)cc3C=Cc3sc(N4CCCCC4)nc32)c(=S)[nH]c1=O` (configuration not stated), the inhibition in data set [2] was under 50%. For the compound `Cn1cc(C2c3ccc(Cl)cc3C=Cc3sc(NCc4ccccc4)nc32)c(=S)[nH]c1=O` (configuration not stated), the inhibition in data set [2] is under 50%.
